Measurements as given in ChEMBL document CHEMBL4765234 (J Med Chem, 2016).
Activity calls are given as the source filed them. The calls are words filed in the database; no cut-off is given here.

How the values were obtained:
[1] = biological target: T1, Free fatty acid receptor 1 (Homo sapiens, UniProt O14842); assay: Displacement of [3H]-TAK-875 from human recombinant full-length GPR40 expressed in human HEK293 cell membrane incubated for 2 hrs by solid scintillation counting method; format: cell membranes
[2] = biological target: T2, Peroxisome proliferator-activated receptor alpha (Homo sapiens) (UniProt Q07869); assay: Displacement of [3H]-[…] from PPARalpha (unknown origin) expressed in baculovirus infected Sf9 insect cells upto 30 uM measured after 10 hrs by microbeta scintillation counting analysis; conditions: dose microM <=30, time 10.0 hrs
T2 sequence (whole entry): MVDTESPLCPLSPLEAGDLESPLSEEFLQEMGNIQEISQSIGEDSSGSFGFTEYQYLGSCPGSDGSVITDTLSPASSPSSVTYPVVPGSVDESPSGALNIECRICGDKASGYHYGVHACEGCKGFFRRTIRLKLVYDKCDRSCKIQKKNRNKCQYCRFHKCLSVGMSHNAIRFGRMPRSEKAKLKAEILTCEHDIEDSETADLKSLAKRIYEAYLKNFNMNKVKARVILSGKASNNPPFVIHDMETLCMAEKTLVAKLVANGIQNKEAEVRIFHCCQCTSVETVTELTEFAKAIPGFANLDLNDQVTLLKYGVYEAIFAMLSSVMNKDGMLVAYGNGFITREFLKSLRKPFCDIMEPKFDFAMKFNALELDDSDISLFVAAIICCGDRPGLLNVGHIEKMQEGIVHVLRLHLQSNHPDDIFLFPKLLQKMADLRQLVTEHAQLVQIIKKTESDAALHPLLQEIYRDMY
In short: (§1)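 Scintillation proximity assay. Sf9 lysates with baculovirus-expressed PPARα (0.3 μg), PPARδ (0.5 μg) or PPARγ (1.25 μg), each with RXRα, were bound via biotinylated DR2 oligo (0.126 nM) to streptavidin yttrium silicate beads. Buffer was HEPES pH 7.8 with KCl, MgCl2, DTT, CHAPS, 14% glycerol and salmon sperm DNA. A 3H reference agonist ligand was used, with 11 compound concentrations, for 10 h. Nonspecific binding was defined with 10000 nM unlabeled reference. Ki was derived from IC50.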

[3] = biological target: T1, Free fatty acid receptor 1; assay: Agonist activity at human recombinant full length GPR40 overexpressed in human HEK293 cells assessed as increase in inositol phosphate accumulation in presence of terbium cryptate-labeled anti IP1/d2-labelled IP1 measured after 120 mins by HTRF assay; format: functional, cell-based
In short: (§2)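 HEK293 hGPR40 cells (20K/well) were cultured overnight, washed, and held in IP1 stimulation buffer. IP-1 was measured by competitive HTRF immunoassay with terbium cryptate anti-IP1 mAb and d2-labelled IP1.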

[4] = biological target: Free fatty acid receptor 1 (Mus musculus, UniProt Q76JU9); assay: Agonist activity at Prolink-tagged mouse GPR40 fused with EA-tagged beta-arrestin expressed in human U2OS cells assessed as induction of beta-arrestin recruitment measured after 90 mins by beta-galactosidase based PathHunter assay; format: cell-based
In short: (§3)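 PathHunter β-gal complementation. Cells were incubated overnight at 5000/well in medium with 1% heat-inactivated FBS. Compound was added as a 20-point 2-fold series from a top final of 100 μM (1% DMSO) for 90 min at 37 °C, followed by detection reagents and chemiluminescence read after 1 h at rt.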

[5] = biological target: T3, Peroxisome proliferator-activated receptor delta (Homo sapiens) (UniProt Q03181); assay: Displacement of [3H]-[…] from PPARdelta (unknown origin) expressed in baculovirus infected Sf9 insect cells upto 30 uM measured after 10 hrs by microbeta scintillation counting analysis; conditions: dose microM <=30, time 10.0 hrs; in short: as §1
T3 sequence (whole entry): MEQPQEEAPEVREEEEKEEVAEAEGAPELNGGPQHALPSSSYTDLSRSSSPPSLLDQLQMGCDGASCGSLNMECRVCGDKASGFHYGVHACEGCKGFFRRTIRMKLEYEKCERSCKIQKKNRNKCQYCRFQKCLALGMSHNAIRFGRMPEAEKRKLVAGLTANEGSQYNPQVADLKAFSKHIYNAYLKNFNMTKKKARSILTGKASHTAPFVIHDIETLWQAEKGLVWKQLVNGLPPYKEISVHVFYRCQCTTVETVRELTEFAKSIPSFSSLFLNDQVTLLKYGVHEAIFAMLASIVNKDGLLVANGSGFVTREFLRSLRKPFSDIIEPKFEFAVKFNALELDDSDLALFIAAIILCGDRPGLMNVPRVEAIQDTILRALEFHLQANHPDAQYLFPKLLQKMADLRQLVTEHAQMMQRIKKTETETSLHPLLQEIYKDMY

[6] = biological target: T1, Free fatty acid receptor 1; assay: Agonist activity at human recombinant full length GPR40 overexpressed in human HEK293 cells assessed as increase in intracellular calcium level measured over 3 mins by calcium 4 dye based FLIPR assay; format: functional, cell-based
In short: (§4)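 HEK293 cells overexpressing hGPR40 (25K/well) were cultured overnight in DMEM/F12 with 0.2% FBS and geneticin. Compound was tested at 40 μM–0.1 nM final (20-point, 1% DMSO), and FLIPR fluorescence was read over 3 min.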

[7] = Protein binding in plasma (unknown origin) by equilibrium dialysis method; format: ADME, cell-free; conditions: human, read-out: PPB
In short: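 Plasma protein binding measured by equilibrium dialysis.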

[8] = biological target: T1, Free fatty acid receptor 1; assay: Agonist activity at human recombinant full-length Prolink-tagged GPR40 fused with EA-tagged beta-arrestin expressed in human HEK293 cells assessed as induction of beta-arrestin recruitment measured after 90 mins by beta-galactosidase based PathHunter assay; format: cell-based; in short: as §3
[9] = biological target: Free fatty acid receptor 1 (Mus musculus) (UniProt Q76JU9); assay: Agonist activity at Prolink-tagged mouse GPR40 fused with EA-tagged beta-arrestin expressed in human U2OS cells assessed as induction of beta-arrestin recruitment measured after 90 mins by beta-galactosidase based PathHunter assay relative to control; format: cell-based; conditions: filed as agonist; in short: as §3
[10] = biological target: T1, Free fatty acid receptor 1; assay: Agonist activity at human recombinant full length GPR40 overexpressed in human HEK293 cells assessed as increase in inositol phosphate accumulation in presence of terbium cryptate-labeled anti IP1/d2-labelled IP1 measured after 120 mins by HTRF assay relative to AMG837; format: functional, cell-based; conditions: filed as agonist; in short: as §2
[11] = biological target: Free fatty acid receptor 1 (Rattus norvegicus, UniProt Q8K3T4); assay: Agonist activity at Prolink-tagged rat GPR40 fused with EA-tagged beta-arrestin expressed in human U2OS cells assessed as induction of beta-arrestin recruitment measured after 90 mins by beta-galactosidase based PathHunter assay; format: cell-based; in short: as §3
[12] = biological target: T1, Free fatty acid receptor 1; assay: Agonist activity at human recombinant full-length Prolink-tagged GPR40 fused with EA-tagged beta-arrestin expressed in human HEK293 cells assessed as induction of beta-arrestin recruitment measured after 90 mins by beta-galactosidase based PathHunter assay relative to control; format: cell-based; conditions: filed as agonist; in short: as §3
[13] = biological target: Free fatty acid receptor 1 (Rattus norvegicus) (UniProt Q8K3T4); assay: Agonist activity at Prolink-tagged rat GPR40 fused with EA-tagged beta-arrestin expressed in human U2OS cells assessed as induction of beta-arrestin recruitment measured after 90 mins by beta-galactosidase based PathHunter assay relative to control; format: cell-based; conditions: filed as agonist; in short: as §3
[14] = biological target: T4, Peroxisome proliferator-activated receptor gamma (Homo sapiens) (UniProt P37231); assay: Displacement of [3H]-[…] from PPARgamma (unknown origin) expressed in baculovirus infected Sf9 insect cells upto 30 uM measured after 10 hrs by microbeta scintillation counting analysis; conditions: dose microM <=30, time 10.0 hrs; in short: as §1
T4 sequence (whole entry): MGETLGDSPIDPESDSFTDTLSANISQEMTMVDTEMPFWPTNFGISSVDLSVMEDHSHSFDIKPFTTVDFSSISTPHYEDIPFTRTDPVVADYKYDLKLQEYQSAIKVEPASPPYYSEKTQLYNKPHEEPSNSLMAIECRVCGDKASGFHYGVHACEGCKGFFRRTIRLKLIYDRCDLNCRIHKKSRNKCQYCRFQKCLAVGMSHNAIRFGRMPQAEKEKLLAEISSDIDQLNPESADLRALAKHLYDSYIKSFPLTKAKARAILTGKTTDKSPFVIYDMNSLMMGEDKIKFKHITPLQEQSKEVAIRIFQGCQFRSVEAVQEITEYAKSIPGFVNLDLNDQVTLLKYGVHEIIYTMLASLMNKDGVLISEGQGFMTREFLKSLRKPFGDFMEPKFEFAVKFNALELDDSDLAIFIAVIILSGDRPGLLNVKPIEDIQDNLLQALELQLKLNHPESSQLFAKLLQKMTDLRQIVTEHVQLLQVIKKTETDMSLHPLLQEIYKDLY

[15] = biological target: T1, Free fatty acid receptor 1; assay: Agonist activity at human recombinant full length GPR40 overexpressed in human HEK293 cells assessed as increase in intracellular calcium level measured over 3 mins by calcium 4 dye based FLIPR assay relative to 100 uM linoleic acid; format: functional, cell-based; conditions: filed as agonist; in short: as §4

T1 sequence (O14842 whole entry): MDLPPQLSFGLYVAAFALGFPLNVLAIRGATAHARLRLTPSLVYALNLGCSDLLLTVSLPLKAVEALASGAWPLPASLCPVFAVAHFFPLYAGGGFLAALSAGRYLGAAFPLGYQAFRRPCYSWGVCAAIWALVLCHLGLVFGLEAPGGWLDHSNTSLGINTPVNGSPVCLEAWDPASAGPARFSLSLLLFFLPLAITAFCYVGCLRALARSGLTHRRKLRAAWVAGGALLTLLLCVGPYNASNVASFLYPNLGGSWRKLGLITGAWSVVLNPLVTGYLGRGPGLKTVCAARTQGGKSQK
Sequence of Free fatty acid receptor 1 (Rattus norvegicus, UniProt Q8K3T4) (Q8K3T4 whole entry, the tested form may be a part): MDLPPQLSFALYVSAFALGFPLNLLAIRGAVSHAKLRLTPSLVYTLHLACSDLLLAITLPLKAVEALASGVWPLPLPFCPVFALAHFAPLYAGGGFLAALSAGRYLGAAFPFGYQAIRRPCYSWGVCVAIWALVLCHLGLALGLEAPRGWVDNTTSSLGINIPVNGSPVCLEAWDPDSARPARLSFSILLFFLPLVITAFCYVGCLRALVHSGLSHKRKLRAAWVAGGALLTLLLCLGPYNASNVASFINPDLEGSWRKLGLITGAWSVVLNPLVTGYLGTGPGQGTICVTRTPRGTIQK
Sequence of Free fatty acid receptor 1 (Rattus norvegicus) (Q8K3T4 whole entry, the tested form may be a part): as above
Sequence of Free fatty acid receptor 1 (Mus musculus) (Q76JU9 whole entry, the tested form may be a part): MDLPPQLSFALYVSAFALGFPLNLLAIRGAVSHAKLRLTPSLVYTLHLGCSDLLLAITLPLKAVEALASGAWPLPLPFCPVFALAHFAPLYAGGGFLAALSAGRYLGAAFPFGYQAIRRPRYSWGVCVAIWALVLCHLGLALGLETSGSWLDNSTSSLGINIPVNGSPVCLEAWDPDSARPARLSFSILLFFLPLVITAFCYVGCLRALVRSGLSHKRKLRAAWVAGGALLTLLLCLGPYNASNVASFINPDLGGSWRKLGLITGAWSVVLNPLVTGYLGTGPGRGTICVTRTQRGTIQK
Sequence of Free fatty acid receptor 1 (Mus musculus, UniProt Q76JU9) (Q76JU9 whole entry, the tested form may be a part): as above

SMILES	Ki [1] [nM]	Activity [2]	EC50 [3] [nM]	EC50 [4] [nM]	Activity [5]	EC50 [6] [nM]	fraction unbound [7]	EC50 [8] [nM]	Emax [9] [%]	Emax [10] [%]	EC50 [11] [nM]	Emax [12] [%]	Emax [13] [%]	Activity [14]	Emax [15] [%]
CC#C[C@@H](CC(=O)O)c1ccc(OCc2ccc(CN3CCC4(CC3)CN(C)c3ccc(OC)cc34)cc2)cc1	29	inactive	23	11	inactive	130	< 0.01	100	144	311	18	129	145	inactive	49
CC#C[C@@H](CC(=O)O)c1ccc(OCc2ccc(CN3CCC4(CC3)CN(C)c3ccc(C)cc34)cc2)cc1	14	inactive	3.5	2	inactive	61	< 0.01	25	145	231	4.6	121	138	inactive	60
CC#C[C@@H](CC(=O)O)c1ccc(OCc2ccc(CN3CCC4(C=Cc5ccccc54)CC3)o2)cc1	20	inactive	22	2.1	inactive	1.6	< 0.01	62	121	127	4.2	121	117	inactive	59
CC#C[C@@H](CC(=O)O)c1ccc(OCc2ccc(CN3CCC4(C=Cc5ccccc54)CC3)c(C)c2)cc1	1.3	inactive	4.2	0.42	inactive	23	< 0.01	1.7	147	206	0.54	150	146	inactive	47
CC#C[C@H](CC(=O)O)c1ccc(OCc2ccc(CN3CCC4(C=Cc5ccccc54)CC3)cc2)cc1	310	inactive	360	60	inactive	2800	< 0.01	540	100	166	120	95	101	inactive	46
CC#C[C@@H](CC(=O)O)c1ccc(OCc2sc(CN3CCC4(C=Cc5ccccc54)CC3)nc2C)cc1	100	inactive	72	18	inactive	17	< 0.01	520	97	97	100	100	73	inactive	53
CC#C[C@@H](CC(=O)O)c1ccc(OCc2ccc(CN3CCC4(C=Cc5ccccc54)CC3)c(Cl)c2)cc1	1.5	inactive	4.9	0.83	inactive	32	< 0.01	3.3	149	193	1	150	161	inactive	47
CC#C[C@@H](CC(=O)O)c1ccc(OCc2ccc(CN3CCC4(CC3)CN(C)c3ccc(C(F)(F)F)cc34)cc2)cc1	2.7	inactive	4.7	0.5	inactive	14	< 0.01	2.9	158	275	0.59	139	154	inactive	42
CC#C[C@@H](CC(=O)O)c1ccc(OCc2ccc(CN3CCC4(C=Cc5ccccc54)CC3)c(F)c2)cc1	4	inactive	2.3	1.2	inactive	17	< 0.01	9.3	148	210	1.3	135	145	inactive	51
CC#C[C@@H](CC(=O)O)c1ccc(OCc2cnc(CN3CCC4(C=Cc5ccccc54)CC3)s2)cc1	120	inactive	5.2	3.8	inactive	4.4	< 0.01	170	127	129	11	114	114	inactive	62
